Results taken from article PMC12059366 (Biomolecules & Therapeutics, 2025).

Key:
[1] = system: complementary DNAs; experiment: Melting temperature; type: binding; details: 2 μM PNA-DNA duplex, 10 mM sodium phosphate pH 7.0, 0.1 M NaCl; absorbance at 260 nm, 25°C to 90°C at 1.0°C per minute
[2] = system: IL-6; experiment: IL-6 level by ELISA in supernatants of IFNγ-treated human keratinocytes; type: cell-based; details: concentration-dependent, n=3
[3] = system: IDO1 pre-mRNA; experiment: IDO1 gene expression by q-RT-PCR in human keratinocytes; type: cell-based; details: non-cytotoxic concentrations (Fig. 2B, 2C), n=3
[4] = system: PGE2; experiment: PGE2 level by ELISA in supernatants of IFNγ-treated human keratinocytes; type: cell-based; details: concentration-dependent, n=3
[5] = system: IDO1; experiment: IDO1 gene expression by q-RT-PCR in IFNγ-treated human keratinocytes; type: cell-based; details: compound 24 h before IFNγ, n=3
Summary of the method: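 Primary neonatal foreskin human keratinocytes in supplemented KBM Gold medium were pretreated with test PNA for 24 h, then given recombinant human IFNγ in KBM Gold basal medium. The control was scrambled PNA at 0.1 μM. RNA was extracted with TRIzol and RNeasy, then reverse-transcribed. IDO1 was measured by TaqMan q-RT-PCR against RPL13A using the Pfaffl method. Results are mean ± SD, n=3, t-test.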

[6] = system: IL-8; experiment: IL-8 level by ELISA in supernatants of IFNγ-treated human keratinocytes; type: cell-based; details: concentration-dependent, n=3

Substance	Tm (binding affinity to complementary DNA) [1]	IL-6 level in cell culture supernatant [2]	IDO1 gene expression, concentration-dependent analysis [3]	PGE2 level in cell culture supernatant [4]	IDO1 expression [5]	IL-8 level in cell culture supernatant [6]
CG*^2TA*C*TTTGA*TTG*^2 [Compound 4]	72.07 °C					
Compound 2: modified PNA oligomer with cationic lipid-bearing nucleobases targeting IDO1 pre-mRNA (CTCCAAACCTTACG; PNA; cationic lipid-bearing nucleobases)	82.07 °C	effectively reduced	significant inhibitory effect	effectively reduced	significantly inhibits IDO1 expression	effectively reduced
